In ChEMBL document CHEMBL1156035, “(3R,5S,7as)-(3,5-Bis(4-fluorophenyl)tetrahydro-1H-oxazolo[3,4-c]oxazol-7a-yl)methanol, a novel neuroprotective agent” (J Med Chem, 2009):
Each block holds one compound with its values, some of them ahead of it. The source made the active and inactive calls. The rule behind the calls is not given here.

Tests used:
Bos taurus [1] = organism: Bos taurus; assay: Induction of bovine tubulin assembly assessed as microtubule formation at 25 uM after 30 mins by DAPI staining-based fluorescence assay in absence of GTP
Method in brief: (§1)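 DAPI fluorescence assembly assay: bovine brain microtubule protein (containing MAPs) at 2 mg/mL in PEM buffer (0.1 M PIPES, 1 mM MgSO4, 1 mM EGTA, pH 6.9), 4% DMSO and 10 μM DAPI, without GTP, with varying compound concentrations. Plates were incubated 30 min at 37 °C and fluorescence was read. Values were corrected for a no-compound control and expressed relative to the maximum given by 25 μM paclitaxel.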

Bos taurus [2] = organism: Bos taurus; assay: Stabilization of bovine microtubule against cold-induced […] assessed as pelleted protein level at 20 uM by centrifugation assay
Bos taurus [3] = organism: Bos taurus; assay: Displacement of [3H](3R,5S,7as)-(3,5-bis(4-fluorophenyl)tetrahydro-1H-oxazolo[3,4-c]oxazol-7a-yl)methanol from bovine microtubule at 40 uM
Method in brief: (§2)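 Competitive binding: microtubules were formed from bovine brain microtubule protein (2 mg/mL) in PEM buffer with 0.5 mM GTP. Conditions were 100 μM tritiated compound with 0–40 μM paclitaxel, or 20 μM [3H]paclitaxel with 0–400 μM competitor, at 37 °C for 10 min. Pellets were spun at 100000g for 4 min, dissolved in 0.1 M NaOH, and radioactivity and protein were measured.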

Bos taurus [4] = organism: Bos taurus; assay: Induction of bovine tubulin aggregation at 100 to 400 uM after 30 mins by electron microscopy
Bos taurus [5] = organism: Bos taurus; assay: Induction of bovine tubulin assembly assessed as microtubule formation at 100 to 400 uM after 30 mins by electron microscopy
[6] = Neuroprotective effect against beta-amyloid (25-35)-induced cell death in Sprague-Dawley rat cortical neuron treated 2 hrs before beta-amyloid (25-35) challenge measured after 48 hrs by propidium iodide staining-based fluorescence microscopy; assay type: functional; conditions: Cortical neurone
Method in brief: (§3)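 Rat cortical neurons from embryonic day 18 Sprague–Dawley fetuses, plated on poly-D-lysine and kept serum-free in DMEM/F12 with N2, were used after 5 days. Compound (0.5–60 nM) was added about 2 h before 10 μM Aβ25–35 or Aβ1–42, preaggregated 24 h at 37 °C in Tris pH 7.4. Vehicle DMSO was ≤0.04%. After 48 h, cells were stained 30 min with 20 μM propidium iodide and 150 nM calcein-AM. Live and dead cells were counted in 6–12 fields from duplicate dishes across at least two preparations (about 1500 cells). Student's t test was used.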

Bos taurus [7] = organism: Bos taurus; assay: Induction of bovine tubulin assembly assessed as microtubule formation at 100 uM after 30 mins by DAPI staining-based fluorescence assay in absence of GTP; method in brief: as §1
Bos taurus [8] = organism: Bos taurus; assay: Induction of bovine tubulin assembly assessed as microtubule formation at 200 to 400 uM after 30 mins by DAPI staining-based fluorescence assay in absence of GTP; method in brief: as §1
Bos taurus [9] = organism: Bos taurus; assay: Induction of bovine tubulin assembly assessed as formation of pelleted protein at 100 to 400 uM after 30 mins by centrifugation assay relative to paclitaxel in presence of GTP
Bos taurus [10] = organism: Bos taurus; assay: Stabilization of bovine microtubule against cold-induced […] assessed as pelleted protein level at 400 uM by centrifugation assay
Bos taurus [11] = organism: Bos taurus; assay: Displacement of [3H]paclitaxel from bovine microtubule at 400 uM; method in brief: as §2
Cortical neurone [12] = assay: Neuroprotective effect against beta-amyloid (1-42)-induced cell death in Sprague-Dawley rat cortical neuron at 0.5 to 60 nM treated 2 hrs before beta-amyloid (1-42) challenge measured after 48 hrs by propidium iodide staining-based fluorescence microscopy; assay type: functional; method in brief: as §3
Cortical neurone [13] = assay: Neuroprotective effect against staurosporine-induced cell death in Sprague-Dawley rat cortical neuron at 100 nM treated 2 hrs before staurosporine challenge measured after 48 hrs by propidium iodide staining-based fluorescence microscopy; assay type: functional
Cortical neurone [14] = assay: Neuroprotective effect against thapsigargin-induced cell death in Sprague-Dawley rat cortical neuron at 100 nM treated 2 hrs before thapsigargin challenge measured after 48 hrs by propidium iodide staining-based fluorescence microscopy; assay type: functional
Cortical neurone [15] = assay: Neuroprotective effect against paraquat-induced cell death in Sprague-Dawley rat cortical neuron at 100 nM treated 2 hrs before paraquat challenge measured after 48 hrs by propidium iodide staining-based fluorescence microscopy; assay type: functional
Cortical neurone [16] = assay: Neuroprotective effect against H2O2-induced cell death in Sprague-Dawley rat cortical neuron at 100 nM treated 2 hrs before H2O2 challenge measured after 48 hrs by propidium iodide staining-based fluorescence microscopy; assay type: functional
Bos taurus [17] = organism: Bos taurus; assay: Induction of P-gp-mediated rhodamine 123 uptake in BBMEC at 1 to 50 uM
Method in brief: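 Primary bovine brain microvessel endothelial cells in 24-well plates were rinsed and equilibrated 10 min in warm PBSA. They were preincubated 30 min at 37 °C with compound at 1–50 μM, then given 5 μM rhodamine 123 for 2 h. Cells were rinsed with ice-cold PBS and lysed in 0.5% Triton X-100/0.2 M NaOH. Rhodamine 123 fluorescence was normalized to BCA protein. Cyclosporine A served as positive control.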

[18] = Apparent passive permeability from luminal to abluminal side of BBMEC at 10 uM up to 1.5 hrs; assay type: ADME, Bos taurus; conditions: cattle
Method in brief: (§4)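 Bovine brain microvessel endothelial cell monolayers, confluent on 0.4 μm polycarbonate membranes coated with collagen and fibronectin, mounted in side-by-side diffusion chambers with PBSA. The donor side (luminal or abluminal) received 10 μM unlabeled compound plus trace tritiated compound. Receiver samples were taken at time points up to 90 min and counted by liquid scintillation.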

[19] = Apparent passive permeability from abluminal to luminal side of BBMEC at 10 uM up to 1.5 hrs; assay type: ADME, Bos taurus; conditions: cattle; method in brief: as §4

Activity (Bos taurus [1]): 20% | Activity (Bos taurus [2]): 79% | Activity (Bos taurus [3]): 42%
SMILES: CC(=O)O[C@H]1C(=O)[C@@]2(C)[C@H]([C@H](OC(=O)c3ccccc3)[C@]3(O)C[C@H](OC(=O)[C@H](O)[C@@H](NC(=O)c4ccccc4)c4ccccc4)C(C)=C1C3(C)C)[C@]1(OC(C)=O)CO[C@@H]1C[C@@H]2O

Activity (Bos taurus [4]): Active | Activity (Bos taurus [5]): inactive
SMILES: OCC12CO[C@H](c3ccc(F)cc3)N1[C@@H](c1ccc(F)cc1)OC2 (relative stereo)
EC50 [6]: 50 nM

Activity (Bos taurus [7]): Active | Activity (Bos taurus [8]): inactive | Activity (Bos taurus [9]): 10% | Activity (Bos taurus [4]): Active | Activity (Bos taurus [5]): inactive | Activity (Bos taurus [10]): 9% | Activity (Bos taurus [11]): 40% | Activity (Bos taurus [17]): inactive | Papp at 1.5 h, 10 µM [18]: 286 ×10⁻⁶ cm/s | Papp at 1.5 h, 10 µM [19]: 244 ×10⁻⁶ cm/s
SMILES: OC[C@]12CO[C@H](c3ccc(F)cc3)N1[C@H](c1ccc(F)cc1)OC2
EC50 [6]: 5 nM | Activity (Cortical neurone [12]): Active | Activity (Cortical neurone [13]): Active | Activity (Cortical neurone [14]): Active | Activity (Cortical neurone [15]): Active | Activity (Cortical neurone [16]): Active

Activity (Bos taurus [4]): Active | Activity (Bos taurus [5]): inactive
SMILES: OCC1(CO)COC(c2ccc(F)cc2)N1 (stereo not given)
EC50 [6]: 40 nM
